KCNK9 inh = KCNK9 potassium channel inhibitors, primary screen, HEK293 cells, thallium flux. Potassium channel subfamily K member 9 (Homo sapiens), Q9NPC2. AID 488922, 2010. FluxOR thallium flux fluorescence; stronger effect = lower value. hit rate 1.2% among 310,000. B-score at 10 µM;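 active means ratio B-score over 3 SD below the library mean, with starting fluorescence within 5 SD of its mean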;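 further: negative B-score means less thallium flux so channel inhibition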
KCNQ1 block = inhibitors of human KCNQ1 channel, primary screen, cell-based, thallium flux, high-throughput; Potassium voltage-gated channel subfamily KQT member 1 (Homo sapiens), P51787; CHO-K1 KCNQ1, FluxOR thallium flux fluorescence; stronger effect = higher value; B-score at 10 µM; hit rate 1.3% among 310,000;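 active means compounds whose thallium flux B-score, printed positive for inhibition, exceeds three library SD while starting fluorescence stays within three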;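 further: channel opened by potassium depolarization with thallium stimulus after 20 min compound exposure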
KCNQ1 pot = potentiators or activators of KCNQ1 channel, primary screen, cell-based, thallium flux, high-throughput. Potassium voltage-gated channel subfamily KQT member 1 (Homo sapiens), P51787. CHO-K1 KCNQ1, thallium flux FluxOR fluorescence; stronger effect = higher value. B-score at 10 µM. hit rate 0.35% among 310,000;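 active means fluorescence ratio B-score, a plate-corrected score, at least three library SD, with initial intensity B-score within 5 SD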
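System: CHO-K1 cells stably expressing KCNQ1 / Medium: assay buffer for compound exposure, DMSO matched across wells / Reagent: thallium- and potassium-containing depolarizing buffer / Compound: one concentration, matched DMSO / Incubation: 20 min compound pretreatment at room temperature / Measured by: kinetic FluxOR fluorescence, 10 s baseline plus 110 s post-stimulus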
KCNK3 block = human KCNK3 channel inhibitors, primary screen, CHO cells, FluxOR thallium flux, B-score. B-score at 10 µM. AID 602410, 2012. Potassium channel subfamily K member 3 (Homo sapiens), O14649. FluxOR fluorescence; stronger effect = lower value. hit rate 0.84% among 340,000;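 active means B-score under library mean minus 4 SD, starting fluorescence ratio at most library mean plus 5 SD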;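 further: more negative B-score means stronger inhibition of thallium flux through KCNK3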
Target sequence (O14649 whole entry, looked up): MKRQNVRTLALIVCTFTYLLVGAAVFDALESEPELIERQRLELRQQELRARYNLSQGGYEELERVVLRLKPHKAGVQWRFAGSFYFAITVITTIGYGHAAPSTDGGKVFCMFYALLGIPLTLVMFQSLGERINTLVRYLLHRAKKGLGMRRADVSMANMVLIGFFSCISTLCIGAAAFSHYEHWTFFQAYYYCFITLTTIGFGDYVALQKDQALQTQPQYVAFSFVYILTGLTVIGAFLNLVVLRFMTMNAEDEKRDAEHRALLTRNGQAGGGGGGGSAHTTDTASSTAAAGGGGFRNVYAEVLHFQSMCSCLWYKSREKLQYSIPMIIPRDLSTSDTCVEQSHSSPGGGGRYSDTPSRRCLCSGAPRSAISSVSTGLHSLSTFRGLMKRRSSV
Kir21 block = inhibitors of mouse Kir2.1 inward-rectifier potassium channel. HEK293-Kir2.1, FluxOR thallium flux fluorescence; stronger effect = lower value. B-score at 10 µM. hit rate 0.85% among 310,000;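 active means fluorescence ratio B-score at or below minus 3 SD of library scores, with starting-brightness B-score within 2 SD, cut at about -4.2 in these data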;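 further: channel flux triggered by added potassium and thallium sulfate stimulus; B-score of peak minus minimum fluorescence over baseline after thallium stimulus; more negative B-score means stronger Kir2.1 block with less thallium influx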
hERG protect = hERG rescue from dofetilide block, primary screen, cell-based, CHO-hERG, FluxOR thallium flux, dofetilide IC70 | dofetilide IC70 present | activation (rescue from dofetilide block), less the hit threshold, % at 10 µM | Voltage-gated inwardly rectifying potassium channel KCNH2 (Homo sapiens), Q12809 | AID 1511, 2009 | hit rate 0.51% among 310,000;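 active means activation above the mean of controls blocked by dofetilide plus 5 SD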;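 further: thallium influx through hERG after potassium depolarization seen as dye fluorescence rise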
* marks the source's active call; other numbers are inactive results; i = inactive; . = not tested or not shown. Compounds with a hit are over-represented: about 3.7% of the library has one in this group of screens.

SMILES	KCNK9 inh	KCNQ1 block	KCNQ1 pot	KCNK3 block	Kir21 block	hERG protect
CCOc1ccc(NS(=O)(=O)c2ccc(OC)c(C)c2)cc1	i	i	i	i	-7.51*	-9.1
COC(=O)c1[nH]c2ccc(F)cc2c1NS(=O)(=O)c1ccc(OC)cc1OC	-6.62*	i	i	i	0.01	-3.9
CN(C)C(=O)c1cc(C(=O)c2ccc(F)cc2Cl)c[nH]1	i	i	i	i	0.1	-3.0
c1ccc(-n2cnnc2SCc2cn3ccsc3n2)cc1	i	i	i	i	-0.09	-7.5
COC(=O)C(CC(C)C)NC(=O)c1ccc([N+](=O)[O-])c(C)c1 (centres undefined)	i	i	i	i	-0.55	4.6*
CC(C)c1ccccc1OCC(=O)NC1CCCc2ccccc21 (centres undefined)	i	i	i	i	-6.97*	-9.3
CCOC(=O)N1CCN(S(=O)(=O)c2ccc3c(c2)OCC(=O)N3)CC1	i	i	i	i	0.79	10.1*
COc1cccc(C(=O)OCC(=O)Nc2ccc3c(c2)OCCO3)c1	.	.	.	i	.	.
O=[N+]([O-])/C=C/c1c(OCc2ccccc2)ccc2ccccc12	-11.1*	i	i	i	-7.86*	2.3
O=C(Cc1ccccc1)N/N=C/c1ccc2cccc(O)c2n1	i	i	i	i	0.02	9.4*
CC(=O)c1ccc(NC(=O)CCCN2C(=O)C(c3ccccc3)Oc3cccnc32)cc1 (centres undefined)	i	i	i	i	-4.25*	-4.4
CC(=O)NC(=S)Nc1ccc(S(=O)(=O)N(C)Cc2ccccc2)cc1	i	i	i	i	1.26	-8.2
CCOc1ccccc1NC1=C(Cl)C(=O)N(c2ccccc2)C1=O	i	i	13*	i	1.94	-11.2
CC[C@@H](C)[C@H](CN[C@H](CNC)C(C)C)NC[C@@H](C)c1ccc(CC(C)C)cc1	i	8*	i	i	-8.85*	-29.4
CN(C)C(=O)c1cc(Cl)ccc1Sc1cc(Cl)ccc1Cl	i	i	i	i	-5.43*	-17.9
OCc1cn(-c2ccccc2)nc1-c1ccc(-c2nn(-c3ccccc3)cc2CO)cc1	i	i	i	i	-0.28	-9.5
CN(Cc1nc2ccccc2c(=O)[nH]1)C(=O)C1CC(=O)N(c2cccc3ccccc23)C1 (centres undefined)	.	.	.	i	.	.
O=c1c(Cl)c(O)ccn1C1OC(CO)C(O)C1O (centres undefined)	.	.	.	i	.	.
S=c1[nH]nc(-c2ccccc2)n1/N=C/c1ccc(-c2ccccc2Cl)o1	i	i	8*	i	0.83	3.8
CC(=O)N(CCC(Cc1ccccc1)c1ccco1)Cc1ccco1 (centres undefined)	i	i	i	i	-12.1*	-14.7
CN(C)C(=O)c1cc(F)ccc1Sc1cc(Cl)ccc1Cl	i	i	i	i	-5.8*	-12.0
CC(Oc1ccc(Br)cc1Br)C(=O)Nc1cccnc1 (centres undefined)	i	i	i	i	1.01	12.0*
CC(=O)/C=C\c1cn(-c2ncc(C(F)(F)F)cc2Cl)c2ccccc12	i	6*	i	i	1.31	-9.8
COc1ccccc1N1CCN(C(=O)CC(NC(=O)c2ccccc2Cl)c2ccccc2)CC1 (centres undefined)	.	.	.	i	.	.
Cc1cccc(C2C3=C(Nc4[nH]n(-c5ccccc5)c(=O)c42)c2ccccc2C3=O)c1 (centres undefined)	-7.48*	i	i	i	0.13	-23.0
C=CCNC(=S)NCC=C	i	i	i	i	0.43	-2.2
CCN(CC)C(=O)/C(=C/c1cccc([N+](=O)[O-])c1)NC(=O)c1ccco1	i	i	i	i	0.24	0.1
Cc1ccc(C)c(N2CCN(CCCNC(=O)CCC(=O)N3CCOc4ccc(Cl)cc43)CC2)c1	i	i	i	.	-7.43	-19.2
O=C1NN(c2ccccc2)C(=O)/C1=C\c1cccc(OC(=O)c2cccs2)c1	i	i	i	i	0.12	-3.5

Assay outcomes from PubChem.
